According to ChEMBL document CHEMBL3994591, “Novel ferulic amide derivatives with tertiary amine side chain as acetylcholinesterase and butyrylcholinesterase inhibitors: The influence of carbon spacer length, alkylamine and aromatic group” (Eur J Med Chem, 2017):

Assays:
Cholinesterase = Cholinesterase (Homo sapiens, UniProt P06276); experiment: Inhibition of butyrylcholinesterase (unknown origin) using butyrylthiocholine iodide as substrate after 25 mins by Ellmann method
In short: (§1)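 Modified Ellman assay, triplicate. Compounds dissolved in Tween 80, diluted with water to five concentrations. Mix: enzyme […], substrate (acetylthiocholine iodide or butyrylthiocholine iodide) and test compound in phosphoric acid buffer, pH 8.0, 0.1 mol/L. Incubated 25 min at 30 °C, then terminated. IC50 reported as mean ± SD of three experiments.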

Acetylcholinesterase [1] = biological target: T1, Acetylcholinesterase (Homo sapiens, UniProt P22303); experiment: Potency index, ratio of rivastigmine IC50 to compound IC50 for acetylcholinesterase (unknown origin)
[2] = Octanol-water partition coefficient, log P of the compound at pH 7.4 by shake flask method; type: physicochemical
In short: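 Shake flask partition between octanol and PBS (pH 7.4). Mixture shaken at 37 °C overnight, then centrifuged at 2000 rpm for 20 min. Phases analysed by C18 HPLC with methanol-0.1% TEA (85:15, v/v) at 1.0 mL/min and 32 °C, detection at 322 nm. Run in triplicate, log P calculated.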

Acetylcholinesterase [3] = biological target: T1, Acetylcholinesterase; experiment: Inhibition of acetylcholinesterase (unknown origin) using acetylthiocholine iodide as substrate after 25 mins by Ellmann method; in short: as §1
Acetylcholinesterase [4] = biological target: T1, Acetylcholinesterase; experiment: Competitive inhibition of acetylcholinesterase (unknown origin) using acetylthiocholine iodide as substrate by Michaelis-Menten plot analysis
[5] = Inhibition of carboxylesterase (unknown origin) using 4-nitrophenyl acetate as substrate by UV-Vis spectrophotometer; parameters: species or system Homo sapiens
In short: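 Read-out was 4-nitrophenol released by CaE hydrolysis of 1.0 mmol/L 4-nitrophenyl acetate, measured at 405 nm. Reactions ran in 100 mmol/L potassium phosphate buffer, pH 8.0, at 25 °C. CaE activity was taken as proportional to 4-nitrophenol concentration.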

Homo sapiens = organism: Homo sapiens; experiment: Selectivity index, ratio of IC50 for butyrylcholinesterase (unknown origin) to IC50 for acetylcholinesterase (unknown origin)
Acetylcholinesterase [6] = biological target: T1, Acetylcholinesterase; experiment: Noncompetitive inhibition of acetylcholinesterase (unknown origin) using acetylthiocholine iodide as substrate by Michaelis-Menten plot analysis

T1 sequence (P22303 whole entry): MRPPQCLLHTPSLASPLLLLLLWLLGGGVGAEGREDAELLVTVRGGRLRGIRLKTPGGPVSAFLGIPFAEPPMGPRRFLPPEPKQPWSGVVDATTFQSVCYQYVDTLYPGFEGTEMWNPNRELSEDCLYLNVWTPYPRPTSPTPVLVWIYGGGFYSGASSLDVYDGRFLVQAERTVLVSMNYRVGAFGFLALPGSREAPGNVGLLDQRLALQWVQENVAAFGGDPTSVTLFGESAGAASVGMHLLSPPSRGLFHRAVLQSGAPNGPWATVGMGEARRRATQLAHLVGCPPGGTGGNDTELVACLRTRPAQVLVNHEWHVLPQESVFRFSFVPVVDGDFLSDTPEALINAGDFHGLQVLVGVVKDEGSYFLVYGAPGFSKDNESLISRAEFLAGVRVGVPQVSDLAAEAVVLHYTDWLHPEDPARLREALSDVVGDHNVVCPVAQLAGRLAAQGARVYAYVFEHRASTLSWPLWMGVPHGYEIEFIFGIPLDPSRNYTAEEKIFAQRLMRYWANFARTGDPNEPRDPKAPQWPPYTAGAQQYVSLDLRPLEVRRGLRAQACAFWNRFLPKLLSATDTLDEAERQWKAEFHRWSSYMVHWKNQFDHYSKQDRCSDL
Sequence of Cholinesterase (P06276 whole entry): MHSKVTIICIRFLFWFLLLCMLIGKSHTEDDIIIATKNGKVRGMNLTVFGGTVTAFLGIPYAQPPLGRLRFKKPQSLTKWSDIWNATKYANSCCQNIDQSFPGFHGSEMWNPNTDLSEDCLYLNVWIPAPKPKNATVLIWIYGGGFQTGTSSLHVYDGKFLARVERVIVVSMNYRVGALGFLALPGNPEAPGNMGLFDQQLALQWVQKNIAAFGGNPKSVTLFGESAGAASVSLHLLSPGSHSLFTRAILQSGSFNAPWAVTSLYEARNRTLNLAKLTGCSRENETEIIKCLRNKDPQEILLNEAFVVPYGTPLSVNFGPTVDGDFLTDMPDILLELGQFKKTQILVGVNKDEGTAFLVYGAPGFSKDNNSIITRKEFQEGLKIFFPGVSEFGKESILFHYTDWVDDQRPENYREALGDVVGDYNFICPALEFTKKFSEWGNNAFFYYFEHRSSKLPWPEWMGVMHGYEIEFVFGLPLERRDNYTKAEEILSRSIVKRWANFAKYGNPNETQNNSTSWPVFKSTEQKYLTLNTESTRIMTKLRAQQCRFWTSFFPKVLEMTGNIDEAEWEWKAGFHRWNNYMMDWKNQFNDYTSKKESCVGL

## COc1cc(/C=C/C(=O)Nc2ccccc2)ccc1OCCCCCCN1CCCCC1
Cholinesterase
  IC50: 13000 nM
Acetylcholinesterase [1]
  Ratio IC50: 15
[2]
  logD: 1.77
Acetylcholinesterase [3]
  IC50: 710 nM
Acetylcholinesterase [4]
  Ki: 480 nM
[5]
  IC50: > 500000 nM
Homo sapiens
  Ratio IC50: 18.3
Acetylcholinesterase [6]
  Ki: 920 nM
